Assay results published in ChEMBL document CHEMBL5661979, “Pharmacological inhibition of BMK1 suppresses tumor growth through promyelocytic leukemia protein” (Cancer Cell, 2010).
Active and inactive are the calls of the source. The rule behind the calls is not given here.

Assays:
[1] = biological target: Mitogen-activated protein kinase kinase kinase 5 (Homo sapiens, UniProt Q99683); test: Inhibition of MAP3K5 in human HeLa cells lysate pre incubated for 15 mins followed by ATP acyl phosphate probe addition and measured after 10 mins by LC-MS/MS analysis; format: subcellular
Sequence of Mitogen-activated protein kinase kinase kinase 5 (Q99683 whole entry): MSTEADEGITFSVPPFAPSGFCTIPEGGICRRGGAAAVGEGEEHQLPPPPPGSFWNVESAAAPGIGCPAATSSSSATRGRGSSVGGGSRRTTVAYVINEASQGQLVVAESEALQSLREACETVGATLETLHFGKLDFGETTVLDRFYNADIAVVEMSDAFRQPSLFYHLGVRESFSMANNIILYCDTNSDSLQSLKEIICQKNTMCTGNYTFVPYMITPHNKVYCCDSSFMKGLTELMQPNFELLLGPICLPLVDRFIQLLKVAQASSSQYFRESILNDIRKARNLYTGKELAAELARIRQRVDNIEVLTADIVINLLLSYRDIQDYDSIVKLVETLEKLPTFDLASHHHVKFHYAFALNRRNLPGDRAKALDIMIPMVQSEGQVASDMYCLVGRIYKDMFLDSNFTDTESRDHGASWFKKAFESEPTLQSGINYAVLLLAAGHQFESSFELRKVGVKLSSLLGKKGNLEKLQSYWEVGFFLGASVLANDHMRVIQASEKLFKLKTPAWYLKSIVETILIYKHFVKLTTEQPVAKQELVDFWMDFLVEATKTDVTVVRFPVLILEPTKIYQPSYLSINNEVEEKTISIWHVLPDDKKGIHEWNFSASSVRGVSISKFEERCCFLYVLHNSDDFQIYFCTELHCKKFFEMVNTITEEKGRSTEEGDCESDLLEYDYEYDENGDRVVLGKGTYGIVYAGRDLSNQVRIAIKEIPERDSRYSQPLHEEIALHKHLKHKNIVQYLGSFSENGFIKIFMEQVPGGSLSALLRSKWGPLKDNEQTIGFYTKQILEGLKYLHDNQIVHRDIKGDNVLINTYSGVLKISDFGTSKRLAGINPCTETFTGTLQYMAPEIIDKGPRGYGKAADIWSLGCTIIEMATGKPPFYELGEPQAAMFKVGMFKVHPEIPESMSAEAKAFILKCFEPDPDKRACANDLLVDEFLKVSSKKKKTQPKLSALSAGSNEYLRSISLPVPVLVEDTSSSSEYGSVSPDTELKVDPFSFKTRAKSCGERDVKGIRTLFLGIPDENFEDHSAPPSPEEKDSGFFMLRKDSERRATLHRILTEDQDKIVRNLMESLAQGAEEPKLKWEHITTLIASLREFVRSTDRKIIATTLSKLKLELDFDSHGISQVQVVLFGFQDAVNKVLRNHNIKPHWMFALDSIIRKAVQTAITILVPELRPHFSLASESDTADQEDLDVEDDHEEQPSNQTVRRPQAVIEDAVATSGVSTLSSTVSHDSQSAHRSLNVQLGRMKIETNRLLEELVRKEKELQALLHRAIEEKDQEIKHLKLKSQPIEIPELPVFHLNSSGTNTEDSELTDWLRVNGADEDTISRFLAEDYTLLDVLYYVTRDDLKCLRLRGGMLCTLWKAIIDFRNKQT

[2] = biological target: Serine/threonine-protein kinase Nek9 (Homo sapiens, UniProt Q8TD19); test: Inhibition of NEK9 in human HeLa cells lysate pre incubated for 15 mins followed by ADP acyl phosphate probe addition and measured after 10 mins by LC-MS/MS analysis; format: subcellular
[3] = biological target: T1, Dual specificity mitogen-activated protein kinase kinase 4 (Homo sapiens) (UniProt P45985); test: Inhibition of MAP2K4 in human HeLa cells lysate at 50 uM pre incubated for 15 mins followed by ADP acyl phosphate probe addition and measured after 10 mins by LC-MS/MS analysis relative to control; format: subcellular; conditions: time 25.0 min
T1 sequence (whole entry): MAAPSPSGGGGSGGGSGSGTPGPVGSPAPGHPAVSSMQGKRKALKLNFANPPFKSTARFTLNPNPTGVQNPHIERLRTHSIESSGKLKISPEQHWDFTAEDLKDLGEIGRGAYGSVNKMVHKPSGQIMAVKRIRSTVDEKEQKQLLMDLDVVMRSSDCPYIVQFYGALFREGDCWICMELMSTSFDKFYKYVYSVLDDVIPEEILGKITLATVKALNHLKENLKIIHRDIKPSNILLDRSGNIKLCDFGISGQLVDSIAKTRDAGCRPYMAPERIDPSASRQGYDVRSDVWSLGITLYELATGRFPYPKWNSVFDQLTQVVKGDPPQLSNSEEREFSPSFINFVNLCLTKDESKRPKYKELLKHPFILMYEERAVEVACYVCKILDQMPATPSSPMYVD

[4] = biological target: Macrophage-stimulating protein receptor (Homo sapiens, UniProt Q04912); test: Inhibition of RON in human HeLa cells lysate at 10 uM pre incubated for 15 mins followed by ADP acyl phosphate probe addition and measured after 10 mins by LC-MS/MS analysis relative to control; format: subcellular; conditions: time 25.0 min
[5] = Inhibition of MAP3K2/MAP3K3 in human HeLa cells lysate at 10 uM pre incubated for 15 mins followed by ADP acyl phosphate probe addition and measured after 10 mins by LC-MS/MS analysis relative to control; conditions: 25 min, condition cancer
[6] = Inhibition of PCTAIRE2/ICK in human HeLa cells lysate at 2 uM pre incubated for 15 mins followed by ADP acyl phosphate probe addition and measured after 10 mins by LC-MS/MS analysis relative to control; conditions: 25 min, condition cancer
[7] = biological target: Tyrosine-protein kinase receptor UFO (Homo sapiens) (UniProt P30530); test: Inhibition of AXL in human HeLa cells lysate at 2 uM pre incubated for 15 mins followed by ADP acyl phosphate probe addition and measured after 10 mins by LC-MS/MS analysis relative to control; format: subcellular; conditions: time 25.0 min
Outline: (§1)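 KiNativ-type profiling in HeLa lysate (5 mg/mL total protein). Lysate preincubated 15 min with inhibitor at 50, 10, 2, 0.8 or 0 μM, then ATP or ADP acylphosphate probe added (5 μM final) for 10 min. Reaction stopped with urea and analysed by targeted MS, using up to four fragment ions per kinase peptide-probe conjugate. % inhibition calculated against untreated lysate. Duplicate reactions.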

[8] = biological target: Ribosomal protein S6 kinase alpha-3 (Homo sapiens, UniProt P51812); test: Inhibition of RSK2 domain 2 in human HeLa cells lysate at 50 uM pre incubated for 15 mins followed by ATP acyl phosphate probe addition and measured after 10 mins by LC-MS/MS analysis relative to control; format: subcellular; conditions: time 25.0 min
[9] = biological target: Calcium/calmodulin-dependent protein kinase type II subunit delta (Homo sapiens, UniProt Q13557); test: Inhibition of CAMK2d in human HeLa cells lysate at 50 uM pre incubated for 15 mins followed by ATP acyl phosphate probe addition and measured after 10 mins by LC-MS/MS analysis relative to control; format: subcellular; conditions: time 25.0 min; outline: as §1
[10] = biological target: Mitogen-activated protein kinase kinase kinase 20 (Homo sapiens, UniProt Q9NYL2); test: Inhibition of ZAK in human HeLa cells lysate at 50 uM pre incubated for 15 mins followed by ATP acyl phosphate probe addition and measured after 10 mins by LC-MS/MS analysis relative to control; format: subcellular; conditions: time 25.0 min
Sequence of Mitogen-activated protein kinase kinase kinase 20 (Q9NYL2 2-800 limits assumed): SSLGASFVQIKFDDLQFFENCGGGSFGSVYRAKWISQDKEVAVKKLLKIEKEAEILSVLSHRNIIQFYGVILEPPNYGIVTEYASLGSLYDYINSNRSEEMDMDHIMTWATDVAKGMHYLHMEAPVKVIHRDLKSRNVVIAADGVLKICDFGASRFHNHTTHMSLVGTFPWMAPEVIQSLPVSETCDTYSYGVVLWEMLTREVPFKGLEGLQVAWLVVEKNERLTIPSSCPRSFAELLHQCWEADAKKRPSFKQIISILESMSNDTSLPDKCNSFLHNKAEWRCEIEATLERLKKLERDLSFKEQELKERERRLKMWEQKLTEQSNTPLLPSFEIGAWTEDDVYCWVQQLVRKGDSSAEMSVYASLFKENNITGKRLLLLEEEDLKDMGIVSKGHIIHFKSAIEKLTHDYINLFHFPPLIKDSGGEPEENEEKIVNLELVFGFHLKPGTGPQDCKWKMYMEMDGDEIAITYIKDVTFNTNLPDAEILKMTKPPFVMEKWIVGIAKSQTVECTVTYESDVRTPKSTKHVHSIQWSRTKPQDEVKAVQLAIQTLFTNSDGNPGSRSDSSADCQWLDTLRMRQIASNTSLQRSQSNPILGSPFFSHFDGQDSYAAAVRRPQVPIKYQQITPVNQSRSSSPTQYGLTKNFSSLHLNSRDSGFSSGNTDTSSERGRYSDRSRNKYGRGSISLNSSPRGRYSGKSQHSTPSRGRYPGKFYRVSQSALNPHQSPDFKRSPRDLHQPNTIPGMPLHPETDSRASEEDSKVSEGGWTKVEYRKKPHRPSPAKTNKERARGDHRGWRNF

PKC alpha and beta-2 = PKC alpha and beta-2 (Homo sapiens, UniProt P17252+P05771); test: Inhibition of PKCalpha/beta in human HeLa cells lysate at 50 uM pre incubated for 15 mins followed by ATP acyl phosphate probe addition and measured after 10 mins by LC-MS/MS analysis relative to control; format: subcellular; conditions: time 25.0 min
Sequence of PKC alpha and beta-2 (P05771 whole entry, looked up): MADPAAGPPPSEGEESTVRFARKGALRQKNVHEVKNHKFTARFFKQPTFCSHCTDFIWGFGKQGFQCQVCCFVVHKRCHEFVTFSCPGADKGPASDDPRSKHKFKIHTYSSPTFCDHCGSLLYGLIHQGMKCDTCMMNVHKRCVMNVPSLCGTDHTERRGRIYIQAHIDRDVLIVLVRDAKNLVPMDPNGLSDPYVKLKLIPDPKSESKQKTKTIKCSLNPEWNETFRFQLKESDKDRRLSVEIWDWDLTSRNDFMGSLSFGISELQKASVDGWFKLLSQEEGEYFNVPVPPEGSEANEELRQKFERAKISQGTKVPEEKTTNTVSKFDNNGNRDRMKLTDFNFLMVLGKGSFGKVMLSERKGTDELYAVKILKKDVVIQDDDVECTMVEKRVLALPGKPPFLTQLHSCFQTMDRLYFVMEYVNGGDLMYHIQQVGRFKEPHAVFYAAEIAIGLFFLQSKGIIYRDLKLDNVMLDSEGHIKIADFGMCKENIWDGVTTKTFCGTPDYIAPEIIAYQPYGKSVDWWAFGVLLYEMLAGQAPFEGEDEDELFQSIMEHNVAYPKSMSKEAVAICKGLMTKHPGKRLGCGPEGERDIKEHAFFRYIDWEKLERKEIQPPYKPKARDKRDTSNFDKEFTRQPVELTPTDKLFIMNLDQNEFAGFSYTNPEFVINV

[11] = biological target: Calcium/calmodulin-dependent protein kinase type II subunit gamma (Homo sapiens, UniProt Q13555); test: Inhibition of CAMK2g in human HeLa cells lysate at 50 uM pre incubated for 15 mins followed by ATP acyl phosphate probe addition and measured after 10 mins by LC-MS/MS analysis relative to control; format: subcellular; conditions: time 25.0 min; outline: as §1
[12] = biological target: T2, Phosphatidylinositol 5-phosphate 4-kinase type-2 gamma (Homo sapiens) (UniProt Q8TBX8); test: Inhibition of PIP5K2C LIP2 site in human HeLa cells lysate at 50 uM pre incubated for 15 mins followed by ATP acyl phosphate probe addition and measured after 10 mins by LC-MS/MS analysis relative to control; format: subcellular; conditions: time 25.0 min
T2 sequence (whole entry): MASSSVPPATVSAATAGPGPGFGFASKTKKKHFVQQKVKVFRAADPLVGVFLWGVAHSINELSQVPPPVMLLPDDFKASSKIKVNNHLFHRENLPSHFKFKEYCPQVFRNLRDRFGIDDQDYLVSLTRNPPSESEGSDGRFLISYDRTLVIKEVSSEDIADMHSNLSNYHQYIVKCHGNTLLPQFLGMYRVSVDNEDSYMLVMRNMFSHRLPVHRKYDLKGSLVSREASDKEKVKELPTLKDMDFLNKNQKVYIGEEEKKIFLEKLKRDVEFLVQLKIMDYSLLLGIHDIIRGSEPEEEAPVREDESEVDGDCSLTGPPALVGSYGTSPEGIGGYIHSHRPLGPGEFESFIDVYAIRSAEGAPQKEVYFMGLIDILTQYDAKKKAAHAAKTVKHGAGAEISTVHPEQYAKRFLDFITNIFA

[13] = biological target: T2, Phosphatidylinositol 5-phosphate 4-kinase type-2 gamma (Homo sapiens); test: Inhibition of PIP5K2C LIP1 site in human HeLa cells lysate at 50 uM pre incubated for 15 mins followed by ATP acyl phosphate probe addition and measured after 10 mins by LC-MS/MS analysis relative to control; format: subcellular; conditions: time 25.0 min
[14] = biological target: Serine/threonine-protein kinase Nek1 (Homo sapiens) (UniProt Q96PY6); test: Inhibition of NEK1 in human HeLa cells lysate at 50 uM pre incubated for 15 mins followed by ATP acyl phosphate probe addition and measured after 10 mins by LC-MS/MS analysis relative to control; format: subcellular; conditions: time 25.0 min
Sequence of Serine/threonine-protein kinase Nek1 (Homo sapiens) (Q96PY6 whole entry): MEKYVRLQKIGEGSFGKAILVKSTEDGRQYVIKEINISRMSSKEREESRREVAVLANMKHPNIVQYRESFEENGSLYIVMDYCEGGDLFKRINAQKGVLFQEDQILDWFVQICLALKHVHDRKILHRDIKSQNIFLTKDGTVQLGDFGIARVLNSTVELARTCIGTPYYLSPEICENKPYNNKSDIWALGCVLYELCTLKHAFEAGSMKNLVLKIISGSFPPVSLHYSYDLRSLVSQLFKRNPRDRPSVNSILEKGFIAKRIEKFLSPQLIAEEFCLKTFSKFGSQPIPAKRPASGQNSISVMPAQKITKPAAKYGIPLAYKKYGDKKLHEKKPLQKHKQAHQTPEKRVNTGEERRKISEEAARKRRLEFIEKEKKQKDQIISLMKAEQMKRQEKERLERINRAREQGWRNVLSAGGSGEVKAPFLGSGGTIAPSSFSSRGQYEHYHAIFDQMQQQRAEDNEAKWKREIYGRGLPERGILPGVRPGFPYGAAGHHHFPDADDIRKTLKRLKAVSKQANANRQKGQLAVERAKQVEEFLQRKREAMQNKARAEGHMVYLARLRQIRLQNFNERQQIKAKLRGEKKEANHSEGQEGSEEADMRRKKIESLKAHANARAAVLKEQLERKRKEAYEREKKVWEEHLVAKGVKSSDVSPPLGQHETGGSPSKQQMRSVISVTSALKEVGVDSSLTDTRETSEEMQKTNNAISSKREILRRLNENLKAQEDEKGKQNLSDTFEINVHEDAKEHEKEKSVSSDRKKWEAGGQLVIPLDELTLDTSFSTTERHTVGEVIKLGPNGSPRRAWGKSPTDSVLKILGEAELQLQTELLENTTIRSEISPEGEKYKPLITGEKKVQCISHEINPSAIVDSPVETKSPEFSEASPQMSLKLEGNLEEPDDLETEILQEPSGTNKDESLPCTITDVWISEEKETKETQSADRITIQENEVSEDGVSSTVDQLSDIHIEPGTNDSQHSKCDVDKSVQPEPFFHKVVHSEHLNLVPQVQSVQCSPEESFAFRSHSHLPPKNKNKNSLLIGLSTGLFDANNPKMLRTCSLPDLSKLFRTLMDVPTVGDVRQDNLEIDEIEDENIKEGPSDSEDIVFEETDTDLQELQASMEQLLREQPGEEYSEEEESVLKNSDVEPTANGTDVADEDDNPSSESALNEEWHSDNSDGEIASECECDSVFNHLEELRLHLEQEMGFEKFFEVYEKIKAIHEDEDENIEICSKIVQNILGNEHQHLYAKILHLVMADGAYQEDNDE

[15] = biological target: MAP/microtubule affinity-regulating kinase 3 (Homo sapiens, UniProt P27448); test: Inhibition of MARK3 in human HeLa cells lysate at 10 uM pre incubated for 15 mins followed by ATP acyl phosphate probe addition and measured after 10 mins by LC-MS/MS analysis relative to control; format: subcellular; conditions: time 25.0 min
HeLa = test: Antitumor activity against human HeLa cells xenografted in NOD/SCID mouse assessed as decrease in BrdU incorporation in cell nuclei in tumor at 50 mg/kg, ip by fluorescence microscopic analysis; format: functional, organism-based
Outline: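 HeLa or LL/2 tumor sections from treated and control xenograft mice were stained with anti-BrdU antibody and DAPI and imaged by fluorescence microscopy. n = 6 mice, 9 slices.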

CCOc1cc(N2CCC(O)CC2)ccc1Nc1ncc2c(n1)N(C)c1ccccc1C(=O)N2C
IC50 [1]: > 50 µM | IC50 [2]: > 50 µM | inhibition [3]: 3.1% | inhibition [4]: 24.9% | inhibition at 10 µM [5]: -18.3% | inhibition at 2 µM [6]: 1.2% | inhibition [7]: 13.1% | inhibition [8]: 47.7% | inhibition [9]: 40.8% | inhibition [10]: 33.3% | inhibition (PKC alpha and beta-2): 14.4% | inhibition [11]: 13.9% | inhibition [12]: 12.7% | inhibition [13]: 9.9% | inhibition [14]: -3.8% | inhibition [15]: -9.2% | Activity (HeLa): Active
